# Bioassay records (PubChem BioAssay)
# Hits are enriched below; roughly 12% of the tested compounds scored in any of these assays.
# ROMK mod: modulates human ROMK potassium channel activity; P48048; Tet-inducible ROMK, thallium flux fluorescence; actives lie on both sides; B-score at 10 µM; hit rate 2% among 130,000; AID 1918;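 active = signal ratio slope over the read window, or its plate-corrected B-score, at least 3 SD from the plate mean, either direction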;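 note: B-score of the F/F0 ratio slope over 7 to 12 s after thallium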
# Target sequence (P48048 whole entry, looked up): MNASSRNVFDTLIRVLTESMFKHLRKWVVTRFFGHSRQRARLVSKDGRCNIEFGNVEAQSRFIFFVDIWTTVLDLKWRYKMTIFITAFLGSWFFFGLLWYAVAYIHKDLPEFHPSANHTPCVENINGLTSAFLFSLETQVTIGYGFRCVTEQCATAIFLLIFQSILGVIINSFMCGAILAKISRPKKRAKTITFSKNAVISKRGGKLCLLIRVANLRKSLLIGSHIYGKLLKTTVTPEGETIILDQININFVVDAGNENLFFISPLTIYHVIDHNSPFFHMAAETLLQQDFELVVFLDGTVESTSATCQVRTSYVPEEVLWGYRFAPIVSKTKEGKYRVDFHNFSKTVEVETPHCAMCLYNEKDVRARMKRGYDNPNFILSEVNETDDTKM
# Lmaj promast: inhibitors of Leishmania major promastigote growth; Leishmania major promastigotes, resazurin fluorescence viability; inhibition, % at 10 µM; hit rate 9% among 200,000; in the data active = inhibition above about 50%;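 note: promastigotes grown with compound for 44 hours at 28 °C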
# KCC2 mod: modulators of human KCC2 chloride dependent transport | Q9H2X9 | KCC2 cells, thallium flux FluoZin-2 fluorescence | B-score of Tl+ flux slope (higher = more flux/activation; lower = inhibition) at 10 µM | hit rate 2.2% among 190,000 | AID 1456;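 active = thallium flux slope and its plate-corrected score both differing from the plate sample mean at a set confidence after two filtering rounds, in either direction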;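 note: slope of fluorescence scaled to starting intensity during 10 to 20 s after thallium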
# WT yeast gro inh: growth inhibition of WT yeast, mitochondrial fusion screen. mitochondrial fusion phenotypic screen, WT strain. inhibition, % at 10 µM. hit rate 2.1% among 190,000; in the data active = inhibition above about 58%; tested in S. cerevisiae
# Diaph inh CS: counter-screen for diaphorase-based assays: diaphorase inhibitors and chemical oxidizers; inhibition, % at 20 µM; diaphorase resazurin-to-resorufin fluorescence, NADH, 16 min; bacterial (C. kluyveri) enzyme, not human; hit rate 0.69% among 190,000;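 active = primary screen inhibition at 20 µM above a set limit, cut at about 50% in these data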;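 note: plate controls were DMSO with full reaction for no effect and wells lacking NADH for full effect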
#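 Assay system: diaphorase enzyme from Clostridium kluyveri. Quantity: enzyme working solution with 0.14 U/mL diaphorase. Schedule: reaction incubation of 16 min at room temperature. Technique: resorufin fluorescence, excitation 544 nm, emission 590 nm. Controls: No-NADH positive control and DMSO neutral control.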
# Diaph act CS: activates diaphorase or chemically reduces, flagging diaphorase assay artifacts; Diaphorase/resazurin coupled assay, resorufin fluorescence, 16 min; hits give high values; 1 = vehicle wells, 0 = NADH-free wells; activation factor at 20 µM; hit rate 0.005% among 190,000; AID 1229;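 active = diaphorase activity raised at least twofold by the compound at 20 µM; inactive = activation factor below 2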
#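 test system = bacterial diaphorase enzyme (C. kluyveri) | quantity = enzyme 0.07 U/mL final | reagent = NADH substrate 0.114 mM plus resazurin dye 0.1 mM, final | incubation = 16 min enzyme reaction, ambient temperature | buffer or medium = HEPES pH 7.4 buffer with MgCl2 and Tween 20 | signal = fluorescence of resorufin, 544 nm excitation, 590 nm emission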
# An asterisk follows results filed as active; . = no result shown.
SMILES,ROMK mod,Lmaj promast,KCC2 mod,WT yeast gro inh,Diaph inh CS,Diaph act CS
CCCCCOP(=O)(OCCCCC)C1(NS(=O)(=O)c2ccccc2)C=CC(=O)c2ccccc21 (stereo not given),.,99.7*,0.87,14.2,44.5,0.6
CN(C)CCOCCSc1ccc(Cl)cc1,-0.937,97.5*,0.637,2.9,10.1,0.9
CC(=O)/C(C#N)=C1\NC(=O)C(Cc2ccc(C)c(C)c2)S1 (stereo not given),.,-7.6,0.00921,0.2,7.1,0.9
Cc1ccc(C(=O)OCC(=O)c2c[nH]c3ccccc23)cc1NC(=O)c1ccco1,1.24,69.2*,.,-3.7,29.3,0.7
CN1CCN(S(=O)(=O)c2cccc(C(=O)N(c3ccccn3)C3CCCCC3)c2)CC1,-0.446,-5.3,.,12.0,9.7,0.9
COc1cc(/C=N/NC(=O)c2cccnc2)ccc1OS(=O)(=O)c1ccc(C)cc1,-0.759,-4.2,-0.768,-10.0,3.6,1
CC1CCN(CCCOc2ccc(OCc3ccccc3)cc2)CC1,-1.77,100.2*,.,62.6,-10.5,1.1
CCCN1CCC(=NNC(=O)c2ccc(Br)o2)CC1,0.321,-3.1,-0.578,-35.4,2.3,1
O=C(N/N=C/C1=C(N2CCOCC2)C(=C\c2ccccc2)/CC1)Nc1ccccc1,.,6.3,-0.888,-11.7,4.2,1
CCCCC(CC)C(=O)Nc1ccc(Nc2ccccc2)cc1 (stereo not given),1.49,99.2*,-1.86,32.6,9.3,0.9
COc1ccccc1N1C(=N)S/C(=C\c2ccc(-c3ccccc3C(=O)O)o2)C1=O,-0.017,-9.3,0.195,-12.9,34.3,0.7
COc1cccc(/C=N/NC(=O)c2ccc([N+](=O)[O-])cc2Cl)c1O,-0.0767,99.2*,-0.283,-4.4,13.2,0.9
Cc1cc(NC(=O)CSc2nnc(-c3c[nH]c4ccccc34)n2-c2ccc(Cl)cc2)no1,-0.157,88.8*,0.0364,-19.7,3.6,1
O=C(NCCCN1CCCC1)c1ccc2c(c1)N(Cc1ccccc1)CCS2,.,.,-0.912,.,.,.
Cn1cc(C(=O)c2ccc(Cl)cc2Cl)cc1C(=O)O,.,-6.1,-2.64,92.4*,8.2,0.9
CC(C)(C)N1C(=O)Cc2c1nc(N)c1c(N)nc(N3CCCCC3CO)c(C#N)c21 (stereo not given),.,24.6,.,-6.5,56.5*,0.4
Cc1nn(CC(=O)NCc2ccc(-n3cccn3)cc2)c(C)c1[N+](=O)[O-],0.091,-2.4,-0.375,-2.5,7.3,0.9
CCN(CC)C(=O)Cn1c(=O)oc2ccccc21,-0.416,.,-0.0815,.,.,.
COc1cc(C(=O)O)c2ccccc2n1,-0.264,-7.2,-0.666,-8.4,4.2,1
NCCc1nnc(SCC(=O)c2ccc(Cl)cc2)o1,.,.,0.233,.,.,.
CCC(=O)Nc1nc2ccccc2n1CCN1CCOCC1,0.36,-3.6,.,1.0,13.0,0.9
CC1=CC(=O)C(C(C)C)=C/C1=N\OC(=O)c1cccc2nc(C)oc12,.,95.5*,-0.00349,5.0,17.1,0.8
Cc1cc(C)c2ccc(N)nc2c1O,.,99.3*,-0.4,4.7,20.9,0.8
O=C(/C=C/c1cccc(C(F)(F)F)c1)Nc1cccc(C(F)(F)F)c1,.,95.7*,.,78.9,23.3,0.8
CC1CC(=O)c2c(cc3c(-c4c(O)cc(O)c5c(O)c6c(cc45)OC(C)CC6=O)c(O)cc(O)c3c2O)O1 (stereo not given),.,-2.7,-6.11*,24.7,63.9*,0.4
SMILES,ROMK mod,Lmaj promast,KCC2 mod,WT yeast gro inh,Diaph inh CS,Diaph act CS
O=C(O)/C=C/C(=O)Nc1ccc2nccnc2c1,-0.857,-6.7,1.28,-18.3,17.9,0.8
CCOc1ccc(/C(O)=C2/C(=O)C(=O)N(c3ncccn3)C2c2ccccc2)cc1 (stereo not given),0.306,-7.2,-0.748,-11.7,-7.3,1.1
Cn1c2c(c(=O)n(C)c1=O)[C@@]1(C(=O)Nc3ccccc31)C(C#N)=C(N)O2,.,22.3,-0.138,7.9,26.9,0.7
CCOC(=O)N1CCN(CCC(=O)Nc2cc(OC)cc(OC)c2)CC1,0.0246,51.5*,0.106,8.0,4.1,1
CC(=O)c1cccc(CN2CCN(Cc3ccc(F)cc3)C(CCO)C2)c1 (stereo not given),0.112,87.2*,.,-8.7,27.5,0.7
COc1cc(OC)c(OC)cc1/C=N/NC(=O)c1ccc(=O)n(C)c1,0.892,-3.2,0.187,3.4,12.1,0.9
CCN(CC)CCNC(=S)Nc1ccc2nc3n(c(=O)c2c1)CCCCC3,1.34,3.2,.,-6.4,1.2,1
CCN(CC)CCOC(=O)C1(c2ccccc2)CCCC1,-0.688,33.2,0.176,5.2,7.4,0.9
CC[C@H](C)[C@H](NC(=O)c1ccc(Cl)cc1)C(=O)OCC(=O)c1ccc2c(c1)NC(=O)CO2,0.732,100.0*,.,-6.1,-10.1,1.1
CCOC(=O)c1ccc(-n2ccnc2)c(NC(=O)c2ccc(Cl)cc2)c1,.,80.7*,0.862,-3.8,10.1,0.9
Cc1cc(C(=O)CN2C(=O)NC3(CCCc4ccccc43)C2=O)c(C)n1Cc1ccco1 (stereo not given),0.943,8.3,1.01,-5.4,19.3,0.8
O=c1[nH]c(SCc2cccc(F)c2)nc2c1CCCC2,-0.103,-3.5,-2.77,-1.0,12.8,0.9
c1ccc(-c2ccccc2OCCCN2CCCC2)cc1,0.22,47.7,1.31,5.5,-8.7,1.1
S=C(NCc1ccco1)N1CCN(C/C=C/c2ccccc2)CC1,0.302,77.2*,-2.56,8.1,5.9,0.9
C/C(CCC12CC3CC(CC(C3)C1)C2)=N\NC(N)=S,-0.401,100.5*,1.98,77.6*,12.9,0.9
CCO[C@H]1OC(C(=O)Nc2ccccc2)=C[C@@H](c2csc3ccccc23)[C@@H]1CCCO,.,58.2*,-0.0859,71.6*,37.5,0.6
c1ccc(-c2ccccc2OCCCCN2CCCCC2)cc1,-2.14,95.0*,0.0114,3.7,9.1,0.9
CCN(C(=O)CSc1nc2nc(C)cc(C)n2n1)C1CCS(=O)(=O)C1 (stereo not given),-0.749,-5.4,-0.0083,-10.0,4.5,1
COc1ccc(OC)c(NC(=O)C2C3CC4OC(=O)C2C4C3)c1 (stereo not given),.,-4.2,0.397,-8.9,2.0,1
CN(C(=O)CSc1nc2ccc([N+](=O)[O-])cc2s1)C1CCS(=O)(=O)C1 (stereo not given),.,.,1.15,.,.,.
CCCNC(=O)CNC(=S)N(Cc1cc(OC)c(OC)c(OC)c1)C1CCCC1,-0.889,54.0*,0.588,-29.9,16.3,0.8
Cc1ccc(NS(=O)(=O)c2cc(C(=O)Nc3cccc([N+](=O)[O-])c3)ccc2C)cc1,0.841,66.8*,-0.798,64.2*,18.7,0.8
